{
  "source": "ChEMBL document CHEMBL3243988",
  "about": "“Quantitative structure-activity relationships in 2,5-bis(1-aziridinyl)-p-benzoquinone derivatives against leukemia L-1210” (1979)",
  "assay_type_in_all_cases": "functional",
  "key": {"L1210 [1]": {"tested_on": "L1210", "assay": "Antileukemic activity against mouse L1210 cells allografted in BDF1 mouse assessed as concentration required to give maximum increase in life span administered for 1 day", "method_in_brief": "(§1)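 Single-injection schedule: BDF1 mice received 10⁵ L-1210 cells i.p. and one dose on day 1 only, with compound dissolved in DMSO and made up in sterile saline. Survival was compared with controls. MED is the dose yielding 40% ILS; OD is the dose yielding maximal ILS.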"}, "L1210 [2]": {"tested_on": "L1210", "assay": "Antileukemic activity against mouse L1210 cells allografted in BDF1 mouse assessed as concentration required to increase 40% life span administered for 1 day", "method_in_brief": "as §1"}, "L1210 [3]": {"tested_on": "L1210", "assay": "Antileukemic activity against mouse L1210 cells allografted in BDF1 mouse assessed as concentration required to increase 40% life span administered as continuous injection", "conditions": "read-out: MED", "method_in_brief": "(§2)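 Chronic schedule: 10⁵ L-1210 cells given i.p. to BDF1 mice, then treatment once daily on days 1-12 with compound in DMSO diluted with sterile saline. Life span was compared with controls. MED is the dose giving 40% increase in life span; OD is the dose giving maximum ILS.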"}, "L1210 [4]": {"tested_on": "L1210", "assay": "Chemotherapeutic index, ratio of antileukemic activity against mouse L1210 cells allografted in BDF1 mouse assessed as concentration required to give maximum increase in life span administered as continuous injection to antileukemic activity against mouse L1210 cells allografted in BDF1 mouse assessed as concentration required to increase 40% life span administered as continuous injection", "method_in_brief": "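Chemotherapeutic index was taken as OD/MED on the chronic schedule (QD days 1-12) in BDF1 mice bearing 10⁵ i.p.-inoculated L-1210 cells. OD is the dose giving maximum increase in life span; MED is the dose giving 40% ILS versus controls. Compounds were given in DMSO diluted with saline.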"}, "L1210 [5]": {"tested_on": "L1210", "assay": "Antileukemic activity against mouse L1210 cells allografted in BDF1 mouse assessed as concentration required to give maximum increase in life span administered as continuous injection", "method_in_brief": "as §2"}, "L1210 [6]": {"tested_on": "L1210", "assay": "Antileukemic activity against mouse L1210 cells allografted in BDF1 mouse", "method_in_brief": "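BDF1 mice inoculated intraperitoneally with 10⁵ L-1210 cells. Compounds were dissolved in dimethyl sulfoxide and diluted with sterile physiological saline for injection. Dosing was either chronic (QD days 1-12) or a single injection on day 1. Read-out was increase in life span (ILS) relative to untreated controls.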"}, "L1210 [7]": {"tested_on": "L1210", "assay": "Antileukemic activity against mouse L1210 cells allografted in BDF1 mouse assessed as concentration required to increase 40% life span administered as qd for 12 days", "method_in_brief": "as §2"}},
  "note": "Active and inactive are the calls of the source. The rule behind the calls is not given here.",
  "data": [
    {"compound": "CC1=C(N2CC2)C(=O)C(CCC(=O)N(C)C)=C(N2CC2)C1=O", "values": [
      {"measurement": "log(1/C)", "setting": "L1210 [1]", "result": 4.84},
      {"measurement": "log(1/C)", "setting": "L1210 [2]", "result": 5.09}
    ]},
    {"compound": "CO[C@@]12[C@H](COC(N)=O)C3=C(C(=O)C(C)=C(N)C3=O)N1C[C@@H]1N[C@@H]12", "note": "[MITOMYCIN]", "values": [
      {"measurement": "minimal effective dose", "setting": "L1210 [3]", "result": 0.9, "unit": "mg/kg"},
      {"measurement": "TI", "setting": "L1210 [4]", "result": 2.2},
      {"measurement": "Activity", "setting": "L1210 [5]", "result": 2, "unit": "mg/kg"}
    ]},
    {"compound": "COC(CO)C1=C(N2CC2)C(=O)C(C(CO)OC)=C(N2CC2)C1=O", "note": "(stereo unspecified)", "values": [
      {"measurement": "Activity", "setting": "L1210 [6]", "result": "Active"}
    ]},
    {"compound": "CC1=C(N2CC2)C(=O)C(C(C)C)=C(N2CC2)C1=O", "values": [
      {"measurement": "log(1/C)", "setting": "L1210 [7]", "result": 5.6}
    ]},
    {"compound": "O=C1C(CCO)=C(N2CC2)C(=O)C(CCO)=C1N1CC1", "values": [
      {"measurement": "log(1/C)", "setting": "L1210 [1]", "result": 5.6}
    ]},
    {"compound": "CC1=C(N2CC2)C(=O)C(CCCc2ccccc2)=C(N2CC2)C1=O", "values": [
      {"measurement": "log(1/C)", "setting": "L1210 [1]", "result": 3.6}
    ]},
    {"compound": "COC(CO[C@@H]1O[C@H](COC(C)=O)[C@@H](OC(C)=O)[C@H](OC(C)=O)[C@H]1OC(C)=O)C1=C(N2CC2)C(=O)C(C)=C(N2CC2)C1=O", "note": "(stereo partly specified)", "values": [
      {"measurement": "Activity", "setting": "L1210 [6]", "result": "Active"}
    ]},
    {"compound": "O=C1C=C(N2CC2)C(=O)C(N2CC2)=C1N1CC1", "note": "[TRIAZIQUONE]", "values": [
      {"measurement": "minimal effective dose", "setting": "L1210 [3]", "result": 0.082, "unit": "mg/kg"},
      {"measurement": "TI", "setting": "L1210 [4]", "result": 1.8},
      {"measurement": "Activity", "setting": "L1210 [5]", "result": 0.15, "unit": "mg/kg"}
    ]},
    {"compound": "CCCC1=C(N2CC2)C(=O)C(CCOC(N)=O)=C(N2CC2)C1=O", "values": [
      {"measurement": "log(1/C)", "setting": "L1210 [2]", "result": 4.9}
    ]},
    {"compound": "CCOC(COC(N)=O)C1=C(N2CC2)C(=O)C(CC)=C(N2CC2)C1=O", "note": "(stereo unspecified)", "values": [
      {"measurement": "log(1/C)", "setting": "L1210 [2]", "result": 5.4}
    ]},
    {"compound": "COC(COC(N)=O)C1=C(N2CC2)C(=O)C(C)=C(N2CC2)C1=O", "note": "(stereo unspecified) [CARBOQUONE]", "values": [
      {"measurement": "minimal effective dose", "setting": "L1210 [3]", "result": 0.13, "unit": "mg/kg"},
      {"measurement": "TI", "setting": "L1210 [4]", "result": 5.4},
      {"measurement": "Activity", "setting": "L1210 [5]", "result": 0.7, "unit": "mg/kg"}
    ]},
    {"compound": "COC(CO)C1=C(N2CC2)C(=O)C(C)=C(N2CC2)C1=O", "note": "(stereo unspecified)", "values": [
      {"measurement": "log(1/C)", "setting": "L1210 [7]", "result": 6.9}
    ]},
    {"compound": "CCC(COC(N)=O)C1=C(N2CC2)C(=O)C(C)=C(N2CC2)C1=O", "note": "(stereo unspecified)", "values": [
      {"measurement": "log(1/C)", "setting": "L1210 [1]", "result": 5.2}
    ]},
    {"compound": "COC(COC(N)=O)C1=C(N2CC2)C(=O)C(C(COC(N)=O)OC)=C(N2CC2)C1=O", "note": "(stereo unspecified)", "values": [
      {"measurement": "Activity", "setting": "L1210 [6]", "result": "Active"}
    ]}
  ]
}
